Compound activity: PubChem BioAssay, several laboratories
XiGFP reactiv: activators of X-chromosome reactivation in mouse fibroblasts; XiGFP mouse fibroblasts, % GFP-positive cells imaging, 3 d; cells co-treated with 5-aza-dC sensitizer; scaled so ellipticine positive control = 100%; activation, % at 7.58 µM; 360,000 tested, 0.055% active; AID 743238;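 active = mean normalized replicate activation at least 10% and every replicate at or above 10%; inconclusive = only one of the two criteria met; inactive = mean below 10% and not all replicates reach 10%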;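 note: 0% = median of on-plate neutral control wells and 100% = ellipticine 6 µM median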
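System: XiGFP fibroblasts, SV40-immortalized. Medium: DMEM plus 5-aza-dC sensitizer. Doses: single point. Timing: 3 d treatment, 15 min room-temperature fixation. Control set: ellipticine 6 µM.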
ABCB6 inh MLPCN: human ABCB6 transporter inhibition. K562-ABCB6 porphyrin accumulation, flow cytometry, 1 h; stronger effect = lower value. fluorescence ratio to DMSO, % at 10 µM. 360,000 tested, 0.19% active;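 active = fluorescence ratio to DMSO below 75%, the collection mean minus 3 SD; inconclusive = too few cells collected in the well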;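 note: signal is porphyrin accumulated inside mitochondria; 100% equals median channel fluorescence of DMSO control wells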
Target sequence (Q9NP58 whole entry, looked up): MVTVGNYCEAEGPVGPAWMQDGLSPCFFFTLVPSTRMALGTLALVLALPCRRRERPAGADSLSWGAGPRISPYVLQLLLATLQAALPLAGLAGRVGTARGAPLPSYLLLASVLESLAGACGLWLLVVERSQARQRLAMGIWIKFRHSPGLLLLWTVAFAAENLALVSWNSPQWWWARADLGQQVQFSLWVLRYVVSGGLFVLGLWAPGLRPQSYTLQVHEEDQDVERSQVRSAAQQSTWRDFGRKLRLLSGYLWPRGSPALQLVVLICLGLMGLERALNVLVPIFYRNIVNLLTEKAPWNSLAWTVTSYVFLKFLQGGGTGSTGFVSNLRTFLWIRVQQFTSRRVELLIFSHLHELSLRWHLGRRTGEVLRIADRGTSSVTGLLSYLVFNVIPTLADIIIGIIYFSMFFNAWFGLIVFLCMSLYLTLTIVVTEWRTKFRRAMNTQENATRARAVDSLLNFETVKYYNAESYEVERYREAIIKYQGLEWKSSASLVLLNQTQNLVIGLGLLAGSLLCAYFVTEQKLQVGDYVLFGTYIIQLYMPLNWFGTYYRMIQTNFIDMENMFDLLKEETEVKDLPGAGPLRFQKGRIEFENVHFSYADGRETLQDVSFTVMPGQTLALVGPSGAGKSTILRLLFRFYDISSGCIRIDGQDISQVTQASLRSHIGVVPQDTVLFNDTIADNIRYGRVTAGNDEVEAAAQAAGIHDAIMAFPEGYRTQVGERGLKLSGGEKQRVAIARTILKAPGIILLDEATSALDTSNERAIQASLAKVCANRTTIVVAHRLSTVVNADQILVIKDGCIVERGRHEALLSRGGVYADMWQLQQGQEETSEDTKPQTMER
Myeloid diff 2: myeloid differentiation induction; ER-HoxA9 myeloid progenitors, lysozyme-GFP differentiation, flow cytometry; calls only at 10 µM; 360,000 tested, 1% active; AID 624256;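 active = normalized GFP-positive differentiation at or above the plate's own cutoff, the solvent-only control mean plus 3 SD; inconclusive = no clear call, values can overlap the other calls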;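 note: cells exposed to compound for four days before flow analysis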
Starred values were filed as active, the others as inactive; i = inactive; ? = inconclusive; · = not tested or not shown; + = active, no number; ! = a repeat was not active. Shown is part of a subset that was picked to be rich in hits.

SMILES	XiGFP reactiv	ABCB6 inh MLPCN	Myeloid diff 2
Cc1cc(Br)ccc1SCC(=O)OCC(=O)NC(C)c1ccccc1 (stereo not given)	0.7	99.0	i
N/C(=N\OC(=O)Nc1ccccc1)c1ncc([N+](=O)[O-])s1	0.0	100.0	+
O=[N+]([O-])c1ccc(-[n+]2ccc3ccccc3c2)c([N+](=O)[O-])c1	0.6	100.0	+
C[C@@H]1CN([C@@H](C)CO)S(=O)(=O)c2ccc(C#Cc3ccccc3F)cc2O[C@H]1CN(C)C	-1.1	·	·
CC(C)(C)OC(=O)NCCc1nnc(SCc2ccccc2)o1	0.1	93.0	i
CC(C)CC#Cc1ccc2c(c1)O[C@H](CN(C)S(C)(=O)=O)[C@@H](C)CN([C@@H](C)CO)S2(=O)=O	-0.5	·	·
CCOc1ccccc1NC(=O)Cn1c(C)cc(COC)c(C#N)c1=O	·	87.0	i
Cc1cc(C)c(-c2nc3ccccc3s2)[nH]1	-0.1	118.0	+
COc1ccccc1NC(=O)N1CC(=O)N2[C@H](C1)[C@H](c1ccc(C#CC(C)C)cc1)[C@@H]2CO	0.1	·	·
CC(OC(=O)c1ccc(NC(=O)CC#N)cc1)C(=O)Nc1ccc2c(c1)OCCO2 (stereo not given)	0.4	94.0	i
O=c1c2c(nc3nc(NCc4ccc(Cl)cc4)[nH]n13)CCC2	0.2	93.0	i
Cc1cc(-c2ccco2)c(C#N)c2nc3ccccc3n12	·	103.0	+
Cc1noc(C)c1S(=O)(=O)Nc1ccc2c(c1)C(=O)N([C@@H](C)CO)C[C@H](C)[C@@H](CN(C)S(=O)(=O)c1c(C)noc1C)OCCCC[C@H](C)O2	0.1	·	·
CN(C)C(=O)[C@H]1[C@H](CO)[C@H]2Cn3c(ccc(C4=CCCC4)c3=O)[C@@H]1N2CC1CCOCC1	0.2	·	·
C[C@@H]1CN([C@H](C)CO)C(=O)Cc2cc(NC(=O)C3CC3)ccc2O[C@H]1CN(C)S(C)(=O)=O	0.2	·	·
COc1ccc2c3c(n(C)c2c1)[C@@H](CO)N(CC1CCOCC1)CC31CN(C(=O)c2cccc(F)c2)C1	0.2	·	·
COCC(=O)N1CCC2(CC1)CN(Cc1cc(F)ccc1F)[C@H](CO)c1c2c2ccc(OC)cc2n1C	0.0	·	·
Cn1c(CO)cnc1S(=O)(=O)Cc1ccc([N+](=O)[O-])cc1	·	103.0	i
CCCNC(=O)[C@H]1[C@H](CO)[C@H]2Cn3c(ccc(-c4ccccc4)c3=O)[C@@H]1N2C(=O)C1CC1	0.0	·	·
C[C@@H]1CCCCO[C@H](CN(C)C(=O)c2ccccc2)[C@H](C)CN([C@H](C)CO)C(=O)c2cc(NC(=O)C3CCCCC3)ccc2O1	-1.3	·	·
CC(C)NC(=O)N1CC2(C1)[C@H](c1ccccc1)[C@@H](CO)N2Cc1cccnc1	0.0	·	·
CCCCOCCCn1c(-c2ccco2)nc2nc3ccccc3nc21	·	109.0	+
COCCn1c(SCC(=O)Nc2ccc3c(c2)OCCO3)nc2c(c1=O)SC(C)C2 (stereo not given)	0.1	101.0	+
CC(=O)Nc1cc(-c2ccccc2N(C)C)cn2c(-c3cccc(C(F)(F)F)c3)cnc12	0.2	114.0	+
Cc1cc(C(=O)Nc2cccc3c2O[C@@H](CN(C)S(=O)(=O)c2c(C)noc2C)[C@@H](C)CN([C@H](C)CO)C3=O)n(C)n1	-0.1	·	·
SMILES	XiGFP reactiv	ABCB6 inh MLPCN	Myeloid diff 2
COc1ccc(CCC(=O)Nc2cccc(S(=O)(=O)N3CCCCCC3)c2)cc1OC	0.0	94.0	i
CO[C@H]1CN(C)C(=O)c2cc(NC(C)=O)ccc2OC[C@@H](C)N(Cc2cncnc2)C[C@H]1C	0.1	·	·
CC1=Nc2ccc(C)cc2/C1=C/c1c(N)n2oc(C)cc2nc1=O	0.8	113.0	+!
O=C(Cc1cccs1)N=Nc1c(O)[nH]c2ccc(Br)cc12	-0.1	94.0	i
CO[C@@H]1CN(C)C(=O)c2ccc(NC(=O)C3CC3)cc2OC[C@@H](C)N(C(=O)c2cnccn2)C[C@@H]1C	0.2	·	·
COc1ccc(NC(=O)Nc2ccc3c(c2)[C@@H]2C[C@H](CC(=O)NCc4ccc5c(c4)OCO5)O[C@H](CO)[C@@H]2O3)cc1	0.0	·	·
COc1nc(OC)nc(N2CCC(C(=O)NCC3CCCCC3)CC2)n1	·	97.0	i
N#Cc1ccccc1Cn1cc(/C=N/Nc2ccc([N+](=O)[O-])cn2)c2ccccc21	1.2	468.0	+
COc1ccccc1NC(=O)Nc1ccc2c(c1)C(=O)N(C)C[C@@H](OC)[C@H](C)CN[C@@H](C)CO2	0.0	·	·
COc1cccc(NC(=O)N[C@H]2CC[C@@H](CC(=O)NCc3ccccn3)O[C@H]2CO)c1	0.2	·	·
CCCN(CC(=O)Nc1ccccc1C)C(=O)C1CCCN(C(=O)c2ccc(Cl)cc2)C1 (stereo not given)	-0.1	92.0	+
CCCC(=O)Nc1ccc2c(c1)C(=O)N(C)[C@@H]1CC[C@@H](CC(=O)NCCc3ccccc3)O[C@@H]1CO2	0.1	·	·
COc1ccc(OC2C(=O)N(Cc3ccc(F)cc3)C2c2cc(OC)c(OC)c(OC)c2)cc1 (stereo not given)	0.0	104.0	i
C/C=C/c1ccc([C@@H]2[C@H](CO)N3C(=O)CN(Cc4ccc(C(=O)OC)cc4)C[C@@H]23)cc1	0.0	·	·
COc1ccc(NC(=O)Nc2cccc3c2O[C@H](CN(C)CC2CCCCC2)[C@H](C)CN([C@@H](C)CO)C3=O)cc1	0.1	·	·
COc1ccc(Cn2nnnc2CN2CCC(O)(c3ccccc3F)CC2)cc1	0.1	104.0	i
COC(=O)c1ccc(C[n+]2ccccc2)cc1	0.0	105.0	i
COc1cc(OC)cc(C(=O)NCC(=O)N2CC=C(c3ccccc3)CC2)c1	0.0	95.0	?
Cc1ccc(OCC(=O)N2N=C(c3ccc(Cl)cc3)CC2c2ccco2)c([N+](=O)[O-])n1 (stereo not given)	0.0	101.0	i
CC(C)NC(=O)Nc1ccc2c(c1)C(=O)N(C)[C@@H]1CC[C@@H](CC(=O)Nc3ccccc3)O[C@H]1CO2	0.3	·	·
O=C(CCc1nc2ccccc2c(=O)[nH]1)Nc1cc(Cl)ccc1N1CCCCC1	0.1	100.0	+
Cc1ccc(C)c(NC(=O)COC(=O)CCC(=O)c2cccs2)c1	0.0	97.0	+
CCN(CC)S(=O)(=O)c1cc(C(=O)c2nccn2C)ccc1Cl	0.2	89.0	+
Cc1c(Nc2cc(Cl)c3nonc3c2[N+](=O)[O-])c(=O)n(-c2ccccc2)n1C	19.1*	38.0*	?
CCCC(=O)Nc1sc(C)c(C)c1C#N	-0.1	103.0	i
Cc1ccc(C[n+]2ccccc2)cc1	1.4	94.0	+
Cc1ccc(N2CC(C(=O)OCC(=O)Nc3cc(C)on3)CC2=O)c(C)c1 (stereo not given)	0.4	98.0	+
O=[N+]([O-])c1ccc(SNc2ccccc2)c([N+](=O)[O-])c1	0.1	84.0	i
CC[n+]1c(/C=C2\Sc3ccccc3N2C)ccc2cccc(C)c21	105.1*	·	?
